Measured values taken from ChEMBL document CHEMBL1129431, “Derivatives of (R)- and (S)-5-fluoro-8-hydroxy-2-(dipropylamino)tetralin: synthesis and interactions with 5-HT1A receptors” (J Med Chem, 1996).
Values joined by “and” are separate entries in the source; they are usually repeats but may differ in a detail not shown here. Equal values may be shown once.

Tests used:
[1] = target: T1, 5-hydroxytryptamine receptor 1A (Rattus norvegicus) (UniProt P19327); experiment: Effect on 5-hydroxytryptamine 1A receptor mediated inhibition of VIP-stimulated cAMP production at dose of 0.1 uM + 1 uM 5-HT.; type: functional; conditions: values are per cent of control
T1 sequence (whole entry): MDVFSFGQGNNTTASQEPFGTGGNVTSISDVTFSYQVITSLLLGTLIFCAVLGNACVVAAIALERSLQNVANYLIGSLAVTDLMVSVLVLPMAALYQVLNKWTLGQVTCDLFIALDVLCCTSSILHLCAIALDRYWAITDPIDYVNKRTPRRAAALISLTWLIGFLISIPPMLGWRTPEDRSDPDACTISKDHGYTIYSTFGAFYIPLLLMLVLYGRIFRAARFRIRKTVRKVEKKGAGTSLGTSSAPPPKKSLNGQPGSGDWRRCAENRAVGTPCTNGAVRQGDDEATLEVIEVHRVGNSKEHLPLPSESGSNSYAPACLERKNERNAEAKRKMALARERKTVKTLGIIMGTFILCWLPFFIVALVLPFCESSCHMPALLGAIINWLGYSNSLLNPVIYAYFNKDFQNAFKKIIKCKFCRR
In short: (§1)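 GH4ZD10 cells expressing rat 5-HT1A receptors were detached with EBSS plus 1 mM EDTA and resuspended to ~1×10^7 cells/mL in Ham's F10 with 0.01% ascorbic acid and 0.1 mM IBMX. After 1 h preincubation at 37 °C they were diluted to 0.8-1.5×10^6 cells/mL, then incubated 20 min at 37 °C with VIP (39 nM final) plus compound, alone or with 5-HT, in duplicate. The reaction was stopped by boiling. cAMP was measured in triplicate by protein-binding assay and expressed as % of the VIP-stimulated response.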

[2] = target: T1, 5-hydroxytryptamine receptor 1A (Rattus norvegicus); experiment: Effect on 5-hydroxytryptamine 1A receptor mediated inhibition of VIP-stimulated cAMP production at dose of 1 uM; type: functional; conditions: values are per cent of control; in short: as §1
[3] = target: T1, 5-hydroxytryptamine receptor 1A (Rattus norvegicus); experiment: Effect against 5-hydroxytryptamine 1A receptor mediated inhibition of VIP-stimulated cAMP production at 0.1 uM dose; type: functional; conditions: values are per cent of control; in short: as §1
[4] = target: T1, 5-hydroxytryptamine receptor 1A (Rattus norvegicus); experiment: Effect on 5-hydroxytryptamine 1A receptor mediated inhibition of VIP-stimulated cAMP production at dose of 10 uM; type: functional; conditions: values are per cent of control; in short: as §1
[5] = target: T2, 5-hydroxytryptamine receptor 1A (Rattus norvegicus, UniProt P19327); experiment: Binding affinity against rat hippocampal 5-hydroxytryptamine 1A (5-HT1A) receptor determined using [3H]8-OH-DPAT as radioligand; type: tissue-based, Hippocampus
T2 sequence (P19327 whole entry): T1 sequence (whole entry)

[6] = target: T1, 5-hydroxytryptamine receptor 1A (Rattus norvegicus); experiment: Effect on 5-hydroxytryptamine 1A receptor mediated inhibition of VIP-stimulated cAMP production at dose of 1 uM+ 1 uM 5-HT.; type: functional; conditions: values are per cent of control
In short: (§2)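 GH4ZD10 cells expressing rat 5-HT1A receptors, detached with EDTA-supplemented Ca/Mg-free EBSS and resuspended in Ham's F10 with 0.01% ascorbic acid and 0.1 mM IBMX. Preincubated 1 h at 37 °C, then 0.8-1.5×10^6 cells/mL incubated 20 min at 37 °C with VIP (39 nM final) plus compounds. Duplicate samples stopped by boiling. cAMP measured in triplicate by protein-binding assay. Results are given as % of the VIP-stimulated response.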

[7] = target: T1, 5-hydroxytryptamine receptor 1A (Rattus norvegicus); experiment: Effect on 5-hydroxytryptamine 1A receptor mediated inhibition of VIP-stimulated cAMP production at dose of 50 uM; type: functional; conditions: values are per cent of control; in short: as §2
[8] = target: T1, 5-hydroxytryptamine receptor 1A (Rattus norvegicus); conditions: 0.05 uM
[9] = target: T1, 5-hydroxytryptamine receptor 1A (Rattus norvegicus); experiment: Effect on 5-hydroxytryptamine 1A receptor mediated inhibition of VIP-stimulated cAMP production at dose of 0.05 uM; type: functional; conditions: values are per cent of control; in short: as §2
[10] = target: T1, 5-hydroxytryptamine receptor 1A (Rattus norvegicus); experiment: Effect on 5-hydroxytryptamine 1A receptor mediated inhibition of VIP-stimulated cAMP production at dose of 1 uM+ 10 uM 5-HT.; type: functional; conditions: values are per cent of control; in short: as §1
[11] = target: T1, 5-hydroxytryptamine receptor 1A (Rattus norvegicus); experiment: Effect on 5-hydroxytryptamine 1A receptor mediated inhibition of VIP-stimulated cAMP production at dose of 1 uM+ 50 uM 5-HT.; type: functional; conditions: values are per cent of control; in short: as §2
[12] = target: T1, 5-hydroxytryptamine receptor 1A (Rattus norvegicus); experiment: Effect on 5-hydroxytryptamine 1A receptor mediated inhibition of VIP-stimulated cAMP production at dose of 0.1 uM + 10 uM 5-HT.; type: functional; conditions: values are per cent of control; in short: as §1
[13] = target: T1, 5-hydroxytryptamine receptor 1A (Rattus norvegicus); experiment: Effect on 5-hydroxytryptamine 1A receptor mediated inhibition of VIP-stimulated cAMP production at dose of 30 uM; type: functional; conditions: values are per cent of control; in short: as §1
[14] = target: T1, 5-hydroxytryptamine receptor 1A (Rattus norvegicus); conditions: 0.1 uM
[15] = target: T1, 5-hydroxytryptamine receptor 1A (Rattus norvegicus); conditions: 1 uM

SMILES | response, % of control [1] | response, % of control [2] | Ki [5] | further results
CCCN(CCC)[C@@H]1CCc2c(F)ccc(O)c2C1 | 57% | 78% | – | response, % of control [3]: 86%; response, % of control [4]: 61%
CCCN(CCC)[C@H]1CCc2cccc(-c3ccco3)c2C1 | – | – | 1.8 nM | –
CCCN(CCC)[C@@H]1CCc2c(F)ccc(-c3cccs3)c2C1 | – | – | 35 nM | –
CCCN(CCC)[C@H]1CCc2cccc(O)c2C1 | 43% | 61% | – | response, % of control [6]: 47%; response, % of control [3]: 74%; response, % of control [4]: 62%
CCCN(CCCCN1C(=O)CC2(CCCC2)CC1=O)[C@H]1CCc2c(F)ccc(O)c2C1 | – | 91% | 18.2 nM | response, % of control [7]: 82%; response, % of control [8]: 68%; response, % of control [9]: 95%
CCCN(CCC)[C@@H]1CCc2c(F)ccc(C(C)=O)c2C1 [listing 1 of 3 here] | – | – | 6.9 nM | –
CCCN(CCC)[C@@H]1CCc2cccc(-c3cccs3)c2C1 | – | – | 8.4 nM | –
CCCN(CCC)[C@@H]1CCc2c(F)ccc(C(C)=O)c2C1 [listing 2 of 3 here] | – | – | 6.9 nM | –
CCCN(CCC)[C@H]1CCc2cccc(S(=O)(=O)C(F)(F)F)c2C1 | – | – | 9.5 nM | –
CCCN(CCCCN1C(=O)CC2(CCCC2)CC1=O)[C@H]1CCc2c(F)ccc(OS(=O)(=O)C(F)(F)F)c2C1 | 68% | 90% | 177 nM | response, % of control [7]: 65%; response, % of control [9]: 98%
CCCN(CCC)[C@H]1CCc2c(F)ccc(C(C)=O)c2C1 [listing 1 of 2 here] | – | – | 13.6 nM | –
O=C1CC2(CCCC2)CC(=O)N1CCCCN1CCN(c2ncccn2)CC1 | 43% | 75% | – | response, % of control [10]: 64%; response, % of control [3]: 84%; response, % of control [4]: 73%
CCCN(CCC)[C@H]1CCc2c(F)cccc2C1 | – | – | 250 nM | –
CCCN(CCC)[C@@H]1CCc2c(F)ccc(OS(=O)(=O)C(F)(F)F)c2C1 | – | – | 18.5 nM | –
CCCN(CCCCN1C(=O)CC2(CCCC2)CC1=O)[C@@H]1CCc2c(F)ccc(OS(=O)(=O)C(F)(F)F)c2C1 | 68% | 73% | 0.9 nM | response, % of control [11]: 51%; response, % of control [9]: 98%
CCCN(CCC)[C@H]1CCc2c(F)ccc(-c3cccs3)c2C1 [listing 1 of 3 here] | – | – | 32.7 nM | –
CCCN(CCC)[C@H]1CCc2c(F)ccc(-c3cccs3)c2C1 [listing 2 of 3 here] | – | – | 32.7 nM | –
CCCN(CCCCN1C(=O)CC2(CCCC2)CC1=O)[C@@H]1CCc2c(F)ccc(O)c2C1 | 68% | 66% | < 0.3 nM | response, % of control [7]: 68%; response, % of control [9]: 72%
CCCN(CCC)[C@@H]1CCc2c(F)ccc(-c3ccco3)c2C1 | 60% | 97% | – | response, % of control [12]: 61%; response, % of control [13]: 79%; response, % of control [3]: 106% and 98%; response, % of control [4]: 84%
CCCN(CCC)[C@H]1CCc2c(F)ccc(C(C)=O)c2C1 [listing 2 of 2 here] | – | – | 13.6 nM | –
CCCN(CCC)[C@@H]1CCc2c(F)ccc(C(C)=O)c2C1 [listing 3 of 3 here] | 60% | – | – | response, % of control [11]: 63%; response, % of control [14]: 95%; response, % of control [13]: 62%; response, % of control [3]: 99%; response, % of control [15]: 63%; response, % of control [4]: 61%
CCCN(CCC)[C@H]1CCc2c(F)ccc(-c3cccs3)c2C1 [listing 3 of 3 here] | 57% | 96% | – | response, % of control [3]: 99%; response, % of control [4]: 88%
